Measured values gathered from unrelated publications.
Compare with care: the assays were run in different laboratories.
Target: Dual specificity mitogen-activated protein kinase kinase 2 (MAP2K2, Homo sapiens, UniProt P36507)

| SMILES | effect on | technique | tested at | remaining binding [%] |
| --- | --- | --- | --- | --- |
| CC(C)(C)c1ccc(-c2nc(CBr)nn2-c2cccc(O)c2)cc1 | cell-free assay | competition with immobilised ligand | 10 µM | 90 |
| CCOC(=O)c1cc2cc(-c3cc(C(=O)NCc4ccc(C(=O)O)cc4)nn3C)ccc2[nH]1 | cell-free assay | competition with immobilised ligand | 0.1 µM | 83 |
| CNC(=O)[C@@H]1CC[C@@H](n2c(-c3ccc4cnccc4c3)nc3ccc(C(=O)NCc4cccc(C(N)=O)c4)cc32)C1 | binding | competition with immobilised ligand | 1 µM | 79 |
| CO[C@@H](C)c1c(Nc2ccc([C@@H](N(C)C(=O)C3CCS(=O)(=O)CC3)C(F)(F)F)cc2)cnc2cc(Cl)nn12 | cell-free assay | competition with immobilised ligand | 1 µM | 97 |
| COc1cnc(Nc2cccc(S(N)(=O)=O)c2)nc1N1CCN(c2ccccc2)CC1 | binding | competition with immobilised ligand | 1 µM | 83 |
| Nc1ncc2c(n1)-c1c([nH]c3ccc(C#CC4CC4)cc13)CCCC2 | binding | competition with immobilised ligand | 1 µM | 96 |
| O=C(NCCCN1CCOCC1)c1ccc(Nc2ncc(Cl)c(-c3ccc(Cl)s3)n2)cc1 | binding | competition with immobilised ligand | 1 µM | 59 |
| CC(=O)N1CCC(c2ccc(C(=O)NC(=N)N)cc2C(F)(F)F)CC1 | cell-free assay | competition with immobilised ligand | 1 µM | 96 |
| CN(C)c1nccc(-c2cnc3ncccn23)n1 | binding | – | 1 µM | 65 |
| Cc1c(NC(=O)c2cc(C(N)=O)nc3cc(F)ccc23)c(C(F)(F)F)nn1Cc1ccc(C(C)(C)C)cc1 | cell-free assay | competition with immobilised ligand | 1 µM | 100 |
| CN(C)c1ncc(F)c(-c2cnn3ncccc23)n1 | binding | – | 1 µM | 74 |
| C[C@@H](c1ccc(-n2cnc3c(N)ncnc32)cc1)N1CCc2nn(C)c(Cc3ccccc3)c2C1=O | binding | competition with immobilised ligand | 0.1 µM | 92 |
| C[C@H]1CCN(c2nccc(-c3cnn4ncccc34)n2)C1 | binding | – | 1 µM | 100 |
| Cc1cnc(Nc2ccc(C(=O)N3CCC(N4CCCC4)CC3)cc2)nc1-c1cc2ccccc2s1 | binding | competition with immobilised ligand | 1 µM | 26 |
| Cc1nccc(COC(=O)N2C[C@@H]3[C@@H](CNC(=O)c4ccc5[nH]nnc5c4)[C@@H]3C2)n1 | cell-free assay | competition with immobilised ligand | 1 µM | 84 |
| C[C@@H]1CN(c2ccc3ncc(-c4ccc5[nH]nc(C6CC6)c5c4)n3n2)C[C@H](C)O1 | binding | competition with immobilised ligand | 50 nM | 72 |
| c1cncc(-c2cccc(Nc3nccc(NC4CCCCC4)n3)c2)c1 | binding | competition with immobilised ligand | 10 µM | 83 |
| F[C@@H]1CCN(c2nccc(-c3cnn4ncccc34)n2)C1 | binding | – | 1 µM | 88 |
| O=C(NCC1CCOCC1)c1n[nH]cc1NC(=O)c1c(F)cccc1F | binding | competition with immobilised ligand | 1 µM | 100 |
| C[C@@H]1CN(c2cc(-c3n[nH]c4ccc(OC5(C)CC5)cc34)ncn2)C[C@H](C)O1 | cell-free assay | competition with immobilised ligand | 0.1 µM | 85 |
| CC1CCCN1c1nccc(-c2cnn3ncccc23)n1 (stereo not drawn) | binding | – | 1 µM | 96 |
| O=C(Nc1cccnn1)N1CC(C/C=C/c2cncc(Oc3ccc(C(F)(F)F)cn3)n2)C1 | cell-free assay | competition with immobilised ligand | 1 µM | 95 |
| N[C@H]1CCN(c2nccc(-c3cnn4ncccc34)n2)C1 | binding | – | 1 µM | 100 |
| O=C(c1ccc(Nc2ncc(Cl)c(-c3cc4ccccc4s3)n2)cc1)N1CCC(N2CCCC2)CC1 | binding | competition with immobilised ligand | 1 µM | 27 |
